Experimental data as given in PubChem BioAssay AID2611 (Broad Institute, 2010).

The compounds below were run on BJeLR fibroblasts viability, Alamar Blue fluorescence, 48 h (assay: viability loss in RAS-dependent TERT BJ cells – cell-based, alamar blue fluorescence, powder samples, dose response (AID 2611)).
Summary of the method: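 Dosing: twofold serial dilution series, 0.01 to 5.33 µg/mL compound; incubation: 48 h compound treatment, ~16 h dye step; signal: Alamar blue fluorescence, ex 544/em 590 nm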

Row | Structure (SMILES) | EC50 [µM]
1 | COc1ccc(N(C(=O)CCl)C(C(=O)NCCc2ccccc2)c2cccs2)cc1Cl (centres undefined) | 2.43
2 | Nc1nc(CCl)nc(Nc2ccc3ccccc3c2)n1 | 2.06
3 | COC(=O)[C@@H]1Cc2c([nH]c3ccccc23)C(C)(C)N1C(=O)CCl | 6.2
4 | COc1ccc(CN(CCC(c2ccccc2)c2ccc(OC(C)C)cc2)C(=O)CCl)cc1OC (centres undefined) | 2.71
5 | O=C(CCl)N=c1sccn1Cc1ccccc1Cl | 12.1
6 | COc1ccc(C(C(=O)NC2CCCCC2)N(C(=O)CCl)c2ccc(C)cc2)cc1 (centres undefined) | 7.65
7 | COc1ccc(N(C(=O)CCl)C(C(=O)NCCc2ccccc2)c2cccs2)cc1 (centres undefined) | 2.26
8 | Cc1ccc(N(C(=O)CCl)C(C(=O)NC2CCCCC2)c2cccnc2)cc1C (centres undefined) | 2.27
9 | COc1cccc(N(C(=O)CCl)C(C(=O)NCCc2ccccc2)c2cccs2)c1 (centres undefined) | 3.2
10 | C=CCOc1ccccc1CN(C(=O)CCl)c1ccc2c(c1)OCO2 | 18.6
11 | Cc1ccc(C2CC(c3cccs3)=NN2C(=O)CCl)cc1 (centres undefined) | 4.62
12 | COc1ccc(C(C(=O)NC2CCCCC2)N(C(=O)CCl)c2cccc(Cl)c2)cc1 (centres undefined) | 3.36
13 | CCOc1ccc(Nc2nc(N)nc(CCl)n2)cc1 | 2.89
14 | CCCCCCCN(C(=O)CCl)c1cccc(C)c1 | 5.74
